Experimental data reported in ChEMBL document CHEMBL1795270, “Synthesis and biological evaluation of a novel human stem/progenitor cells proliferation activator: 4-(4-(5-mercapto-1,3,4-oxadiazol-2-yl)phenyl) thiosemicarbazide (Stemazole)” (Eur J Med Chem, 2011).
The source made the active and inactive calls. No cut-off for these calls is given here.

Legend:
[1] = Inhibition of human HSC proliferation after 4 days by luminescent cell viability assay; settings: 96 h
Summary of the method: (§1)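 Sixth-passage HSCs (kept as neurospheres in DMEM/F12 with bFGF, EGF, B27) plated at 1×10^3 cells/well in basic medium, left 24 h, then given serial dilutions for 4 days. DMSO as negative control, bFGF as positive control. Read-out by CellTiter-Glo: reagent added to the cells, 10 min at ambient temperature, then luminescence read. Values relative to DMSO (100%). At least triplicate, repeated three times, mean ± SD.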

[2] = Solubility of the compound in DMSO; format: physicochemical
[3] = Induction of human HSC proliferation after 4 days by luminescent cell viability assay; format: functional; summary of the method: as §1
[4] = Cytotoxicity against human HSC after 4 days at 100 uM by luminescent cell viability assay; settings: 96 h; summary of the method: as §1
Homo sapiens [5] = species: Homo sapiens; assay: Induction of human HSC proliferation assessed as fold increase after 6 days by direct phase contrast microscopy; format: functional
Summary of the method: (§2)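 HSCs kept serum-free without bFGF, seeded at 1×10^3 cells/well, then given a range of concentrations for 2, 4 and 6 days. Read at each time point by phase-contrast imaging, cell counting (three pictures per group, haemocytometer) and CellTiter-Glo luminescence. DMSO as negative control, bFGF as positive control. Mean ± SD.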

[6] = Cytotoxicity against human HSC assessed as morphological changes 13.8 to 40.2 uM up to 6 days by phase contrast microscopy; settings: 144 h
Summary of the method: (§3)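 Phase-contrast microscope images of HSCs treated with various concentrations, DMSO or bFGF, taken at 2, 4 and 6 days. Scored by morphology, including signs of differentiation such as axonal growth or adipose drop appearance.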

Homo sapiens [7] = species: Homo sapiens; assay: Induction of human HSC proliferation under serum free condition at 5 to 40 uM by cell counting and luminescent cell viability assay; format: functional; settings: TDE = time-dependent effect; summary of the method: as §2
Homo sapiens [8] = species: Homo sapiens; assay: Induction of human CSC proliferation after 4 days by luminescent cell viability assay; format: functional
Summary of the method: (§4)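 Third-passage CSCs (maintained in IMDM with 10% FBS and 2-mercaptoethanol) plated at 1×10^3 cells/well in basic medium, left 24 h, then treated for 4 days. DMSO as negative control. Viability read by CellTiter-Glo luminescence after 10 min at ambient temperature. At least triplicate, repeated three times, mean ± SD.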

Homo sapiens [9] = species: Homo sapiens; assay: Induction of human PSC proliferation after 4 days by luminescent cell viability assay; format: functional
Summary of the method: as §4, with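 “Sixth-passage PSCs (expanded” for “Third-passage CSCs (maintained”, “DMEM/F12, 7.33 mM glucose,” for “IMDM”, “20 ng/mL bFGF)” for “2-mercaptoethanol)”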

Homo sapiens [10] = species: Homo sapiens; assay: Induction of human HSC proliferation under serum free condition after 4 days by cell counting and luminescent cell viability assay; format: functional; summary of the method: as §2
[11] = Cytotoxicity against human HSC assessed as axonal growth or adipose drop appearance 13.8 to 40.2 uM up to 6 days by phase contrast microscopy; settings: 144 h; summary of the method: as §3
[12] = Induction of human HSC proliferation assessed as population doubling time at 41.6 uM by cell counting and luminescent cell viability assay (reference value: 73.6 hrs); format: functional
[13] = Homo sapiens, 96 h, read-out: EC50

In the case of S=C(NNc1ccc(Cl)cc1)Nc1ccc(-c2nnc(S)o2)cc1, the IC50 [1] is reported as 3.2 µM and the solubility [2] is reported as “soluble”.

In the case of CNNC(=S)Nc1ccc(-c2nnc(S)o2)cc1, the solubility [2] is reported as “soluble”.

With S=C(NNCc1ccccc1)Nc1ccc(-c2nnc(S)o2)cc1 the solubility [2] was “soluble” and the EC50 [3] was “Not Active”.

For NNC(=S)Nc1ccc(-c2nnc(S)o2)cc1 [STEMAZOLE], the Activity [4] was “Non-toxic”, the fold change (FC) (Homo sapiens [5]) was 3 and the Activity [6] was “Non-toxic”. For the same compound, the Activity (Homo sapiens [7]) was “tde”, the Activity (Homo sapiens [8]) was “Active” and the Activity (Homo sapiens [9]) was “Active”. The solubility [2] was “soluble”, the Activity (Homo sapiens [10]) was “Dose-dependent effect” and the Activity [11] was “Non-toxic”. For the same compound, the Time [12] was 48.5 h and the EC50 [3, 13] was 7.5 µM.

With NNC(=S)Nc1ccc(-c2nnc(S)o2)cc1Br the Activity [4] was “Toxic”, the solubility [2] was “soluble” and the EC50 [3, 13] was 10 µM.

For S=C(NNc1ccccc1)Nc1ccc(-c2nnc(S)o2)cc1, the IC50 [1] was 8.3 µM and the solubility [2] was “soluble”.

With COc1ccc(NNC(=S)Nc2ccc(-c3nnc(S)o3)cc2)cc1 the IC50 [1] was 42.7 µM and the solubility [2] was “soluble”.
